The results in this text go back to ChEMBL document CHEMBL3868630, “Synthesis, anti-proliferative activity, SAR study, and preliminary in vivo toxicity study of substituted N,N'-bis(arylmethyl)benzimidazolium salts against a panel of non-small cell lung cancer cell lines” (Bioorg Med Chem, 2017).

SMILES strings stand for the structures.

Series [1] can be described thus: Growth inhibition of human A549 cells after 48 hrs by SRB assay. It counts as functional. To be noted: A549, 48 h. (The SRB assay estimates cell density from bound dye.)
A short description of series [2]: Cytotoxicity against human NCI-H460 cells assessed as decrease in cell viability after 72 hrs by MTT assay. It counts as functional, cell-based. To be noted: NCI-H460, 72 h. The method in brief:
(§1)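 Cells kept in RPMI 1640 with 10% FBS at 37 °C, 5% CO2, passaged every 2-3 days; seeded at 5,000-7,000 cells/well and left 24 h. Compounds dissolved in 1% DMSO, diluted in fresh medium to 1, 4, 16 and 32 µM, added in sextuplicate; 72 h exposure. MTT added for 3-4 h, medium removed, DMSO added for 15 min at 37 °C, OD read at 540 nm.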
Background: Tetrazolium dyes change colour on reduction, which living cells bring about.

A short description of series [3]: Cytotoxicity against human NCI-H1975 cells assessed as decrease in cell viability after 72 hrs by MTT assay. It counts as functional, cell-based. The following applies: NCI-H1975, 72 h. The gist of the method: as §1
Series [4] in a line: Cytotoxicity against human HCC827 cells assessed as decrease in cell viability after 72 hrs by MTT assay. It counts as functional, cell-based. The following applies: HCC827, 72 h. The method in brief:
as §1

Series [5] in a line: Cytotoxicity against human A549 cells assessed as decrease in cell viability after 72 hrs by MTT assay. It counts as functional, cell-based. The following applies: A549, 72 h. The gist of the method:
as §1

Series [6] is described as follows: Cytotoxicity against human NCI-H226 cells assessed as cell growth at 10 uM after 48 hrs by SRB assay relative to control. The following applies: NCI-H226, 48 h, read-out: Activity. It counts as functional.
Series [7] is described as follows: Cytotoxicity against human HOP92 cells assessed as cell growth at 10 uM after 48 hrs by SRB assay relative to control. It counts as functional. The following applies: HOP-92, 48 h, read-out: Activity.
Series [8] can be described thus: Cytotoxicity against human A549 cells assessed as cell growth at 10 uM after 48 hrs by SRB assay relative to control. To be noted: A549, 48 h, read-out: Activity. It counts as functional.
The nature of series [9]: Cytotoxicity against human EKVX cells assessed as cell growth at 10 uM after 48 hrs by SRB assay relative to control. To be noted: read-out: Activity. It counts as functional.
Series [10] is described as follows: Cytotoxicity against human HOP62 cells assessed as cell growth at 10 uM after 48 hrs by SRB assay relative to control. To be noted: HOP-62, 48 h, read-out: Activity. It counts as functional.
The nature of series [11]: Cytotoxicity against human NCI-H23 cells assessed as cell growth at 10 uM after 48 hrs by SRB assay relative to control. The following applies: NCI-H23, 48 h, read-out: Activity. It counts as functional.
Series [12] can be described thus: Cytotoxicity against human NCI-H322M cells assessed as cell growth at 10 uM after 48 hrs by SRB assay relative to control. It counts as functional. The following applies: read-out: Activity.
Series [13] is described as follows: Cytotoxicity against human NCI-H460 cells assessed as cell growth at 10 uM after 48 hrs by SRB assay relative to control. It counts as functional. The following applies: NCI-H460, 48 h, read-out: Activity.
A short description of series [14]: Cytotoxicity against human NCI-H522 cells assessed as cell growth at 10 uM after 48 hrs by SRB assay relative to control. It counts as functional. The following applies: NCI-H522, 48 h, read-out: Activity.
The nature of series [15]: Growth inhibition of human EKVX cells after 48 hrs by SRB assay. It counts as functional.
Series [16] in a line: Growth inhibition of human HOP62 cells after 48 hrs by SRB assay. It counts as functional. To be noted: HOP-62, 48 h.
Series [17] is described as follows: Growth inhibition of human HOP92 cells after 48 hrs by SRB assay. It counts as functional. To be noted: HOP-92, 48 h.
Series [18] in a line: Growth inhibition of human NCI-H226 cells after 48 hrs by SRB assay. To be noted: NCI-H226, 48 h. It counts as functional.
A short description of series [19]: Growth inhibition of human NCI-H23 cells after 48 hrs by SRB assay. It counts as functional. To be noted: NCI-H23, 48 h.
Series [20] in a line: Growth inhibition of human NCI-H322M cells after 48 hrs by SRB assay. It counts as functional.
Series [21] can be described thus: Growth inhibition of human NCI-H460 cells after 48 hrs by SRB assay. It counts as functional. To be noted: NCI-H460, 48 h.
Series [22] is described as follows: Growth inhibition of human NCI-H522 cells after 48 hrs by SRB assay. It counts as functional. To be noted: NCI-H522, 48 h.
Series [23] in a line: Aqueous solubility of the compound. It counts as physicochemical.

On to `CCCCc1n(Cc2ccc3ccccc3c2)c2ccccc2[n+]1Cc1ccc2ccccc2c1.[Br-]`, for which the GI50 (in general, the concentration that inhibits growth by half) in series [1] stood at 1.04 µM; in series [15] it was 1.17 µM; in series [16] it was 1.05 µM; in series [17], 0.298 µM; in series [18], 1.08 µM; in series [19] it was 0.371 µM. In addition, the GI50 in series [20] came out at 1.22 µM; in series [21], 0.436 µM; in series [22], 0.289 µM. The TGI – broadly, the concentration giving total growth inhibition – in [1] worked out at 2.42 µM; in [16], 2.55 µM; in [17], 1.35 µM; in series [19] it was 1.7 µM; in series [20], 2.57 µM; in [22], 1.35 µM. For the same molecule, the IC50 (usually the midpoint of a concentration-inhibition curve) was 2 µM in [2], under 1 µM in series [3], 2 µM in series [4] and 2 µM in [5]. Also, the growth at 10 µM in series [6] was -72.7%; in series [7], -70.7%; in series [8], -72.3%; in series [9], -84.6%; in series [10], -76.8%; in series [11] it was -83.9%. For the same molecule, the growth at 10 µM is -82.2% in series [12], -81.1% in series [13] and -77.2% in series [14]. Moreover, the solubility (as a rule, the dissolved amount per volume that the medium holds) in series [23] was under 500 µg/mL.
`CCCc1n(Cc2ccc3ccccc3c2)c2ccccc2[n+]1Cc1ccc2ccccc2c1.[Br-]`: the GI50 in series [1] came to 0.619 µM; in [15], 0.653 µM; in series [16] it was 0.537 µM; in series [17] it was 0.192 µM; in series [18] it was 0.373 µM; in [19] it was 0.354 µM. In addition, the results for the GI50 in series [20], in series [21] and in [22] were 1.04 µM, 0.337 µM and 0.3 µM, respectively. Further, the LC50 (usually the concentration lethal to half of the exposed cells or organisms) in series [1] was 5.09 µM. Besides, the TGI in series [1] amounted to 2.04 µM; in series [15], 2.33 µM; in series [16], 2.03 µM; in series [17] it was 0.911 µM; in series [18], 1.8 µM; in series [19], 1.6 µM. The concentration for total growth inhibition (TGI) in series [20] was 2.31 µM; in series [21], 1.36 µM; in [22] it was 1.05 µM. Further, the IC50 in [2] is 2 µM; in series [3] it was under 1 µM; in series [4], under 1 µM; in series [5] it was 2 µM. For the same molecule, the growth at 10 µM is -4.44% in series [6]; -48.1% in series [7]; -19.4% in [8]; -4.84% in series [9]; -55.4% in series [10]; -12.9% in [11]. The growth at 10 µM is 4.72% in series [12], -76.1% in series [13] and -60.1% in series [14]. Further, in [23], the solubility was under 500 µg/mL.
With `COCCc1n(Cc2ccc3ccccc3c2)c2ccccc2[n+]1Cc1ccc2ccccc2c1.[Br-]`, the IC50 in series [2] turned out to be 3 µM; in [3], 2 µM; in series [4], 3 µM; in series [5], 3 µM. Also, the growth at 10 µM was -7.12% in series [6]; -53.1% in [7]; 4.72% in series [8]; 4.7% in series [9]; -19.1% in series [10]; -24.3% in series [11]. Also, the growth at 10 µM is 5.25% in series [12], -65.3% in series [13] and -54.4% in [14]. Also, in [23], the solubility is under 500 µg/mL.
In the case of `COC(=O)c1ccc2c(c1)n(Cc1ccc3ccccc3c1)c[n+]2Cc1ccc2ccccc2c1.[Br-]`, the IC50 in series [2] came to 9 µM; in series [3] it was 7 µM; in series [4], 12 µM; in series [5] it was 16 µM. The growth at 10 µM was 61.3% in series [6]; -10.7% in series [7]; 75% in [8]; 71% in [9]; 63.8% in [10]; 34.6% in series [11]. Further, the growth at 10 µM in series [12] came to 57.2%; in [13], 28.6%; in series [14] it was 26.3%. The solubility in [23] is under 500 µg/mL.
As to `[Br-].c1ccc2cc(Cn3c[n+](Cc4ccc5ccccc5c4)c4ccccc43)ccc2c1`, the GI50 in series [1] came out at 1.87 µM; in [15] it was 1.47 µM; in series [16], 1.54 µM; in series [17], 0.192 µM; in [18], 1.46 µM; in series [19] it was 1.05 µM. For the same molecule, the 50% growth inhibitory concentration (GI50) in series [20] came to 1.49 µM; in series [21] it was 1.35 µM; in series [22], 1.25 µM. For the same molecule, the LC50 in series [1] was found to be 8.01 µM; in [17], 4.93 µM. Moreover, the TGI in [1] was determined as 3.88 µM; in [15], 2.95 µM; in series [16] it was 2.98 µM; in series [17], 1.57 µM; in series [18], 3.25 µM; in series [19] it was 2.51 µM. Also, the TGI in [20] was 2.89 µM; in series [21], 2.91 µM; in series [22], 2.82 µM. The IC50 was determined as 3 µM in series [2], 3 µM in series [3], 3 µM in series [4] and 5 µM in series [5]. The growth at 10 µM in [6] was 19.6%; in [7], -27.6%; in [8] it was 30.9%; in series [9], 13.9%; in [10], 3.98%; in [11] it was -0.74%. Besides, the growth at 10 µM in [12] is 34.6%; in [13], -34.2%; in series [14], -28.8%. Moreover, the solubility in series [23] was under 500 µg/mL.
As for `COCCOCCOCc1n(Cc2ccc3ccccc3n2)c2ccccc2[n+]1Cc1ccc2ccccc2n1.[Cl-]`, the IC50 was 4 µM in [2], under 1 µM in [3], 4 µM in [4] and 9 µM in [5]. In addition, the growth at 10 µM in series [6] was 37.9%; in [7], -22.1%; in [8], 39.4%; in series [9], 71.6%; in series [10] it was 20.8%; in series [11] it was 12.8%. Moreover, the growth at 10 µM in [12] was 47.4%; in series [13], 16.5%; in series [14] it was -1.7%. This molecule also had a solubility in series [23] of 42200 µg/mL.
Take `O=c1n(Cc2ccc3ccccc3c2)c2ccccc2n1Cc1ccc2ccccc2c1`: the IC50 is over 30 µM in series [2], 19 µM in [3], over 30 µM in series [4] and over 30 µM in [5]. Also, the growth at 10 µM in series [6] worked out at 83.9%; in [7], 79.9%; in [8], 85.2%; in series [9] it was 79.5%; in series [10], 62.8%; in [11], 77.7%. For the same molecule, the growth at 10 µM in series [12] was 81.6%; in series [13] it was 74.6%; in series [14], 73.4%. For the same molecule, in [23], the solubility was under 500 µg/mL.
Consider `COCCOCCOCc1n(Cc2ccc3ccccc3c2)c2ccccc2[n+]1Cc1ccc2ccccc2c1.[Br-]`, for which the IC50 in series [2] came to 3 µM; in series [3] it was 3 µM; in series [4], 5 µM; in [5] it was 5 µM. The growth at 10 µM in series [6] was 17.2%; in series [7], -32.1%; in series [8], 33.1%; in series [9] it was 47.4%; in [10], 17.1%; in [11] it was 5.56%. The growth at 10 µM in series [12] was 40.5%; in series [13] it was 10.3%; in series [14], -16.6%. Also, the concentration in solution in series [23] (solubility) was 700 µg/mL.
